Screens as filed in PubChem BioAssay.
RGS4 inh: inhibitors of human RGS4; B-score at 10 µM; P49798; 310,000 compounds, 0.45% hits; HEK293 M3R/RGS4 inducible, Fluo-4 calcium flux; active compounds read high; triggered by carbachol at its EC20;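 active = B-score, a plate-corrected calcium signal, over three deviations above library mean, with baseline fluorescence within five deviations of library mean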;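 also: RGS4 expression induced by doxycycline in cells with stable M3 receptor; B-score is computed from the integrated fluorescence ratio over baseline after carbachol; higher B-score means a larger calcium signal and so more RGS4 inhibition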
Target sequence (P49798 whole entry, looked up): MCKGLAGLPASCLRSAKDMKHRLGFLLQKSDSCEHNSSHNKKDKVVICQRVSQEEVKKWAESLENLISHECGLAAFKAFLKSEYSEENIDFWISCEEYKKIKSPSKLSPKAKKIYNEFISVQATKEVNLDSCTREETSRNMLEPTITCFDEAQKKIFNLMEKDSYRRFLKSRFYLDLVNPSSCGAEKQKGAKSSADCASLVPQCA
RGS4 pot: RGS4 potentiation or activation; HEK293 M3R/inducible RGS4, carbachol calcium flux Fluo4; active compounds read low; B-score at 10 µM; 310,000 compounds, 0.92% hits; AID 463111;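 active = B-score of the integrated calcium signal more than 4 SD below the library mean, with starting fluorescence not abnormally high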;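 also: negative B-score means reduced calcium response which marks RGS4 activation or potentiation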
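Also added: carbachol at ECmax as muscarinic agonist stimulus; Assay system: HEK293 cells with stable M3R and inducible RGS4; Timing: overnight RGS4 induction, 30 min dye load 37 °C, 20 min compound RT; Measured by: Fluo4-AM (2 µM) calcium-flux fluorescence, kinetic read.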
MrgX1 antag: antagonists of human MrgX1 receptor | B-score at 10 µM | MRGX1-HEK293 calcium flux, Fluo-4, BAM8-22 antagonism; active compounds read low | Q96LB2 | 310,000 compounds, 1.3% hits | AID 588676;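 active = calcium-response B-score plate-corrected more than 3 library SD below zero, starting fluorescence within 5 deviations, no agonist response on first addition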;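 also: peak minus trough fluorescence over baseline after final BAM8-22 challenge near maximal dose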
Target sequence (Q96LB2 whole entry, looked up): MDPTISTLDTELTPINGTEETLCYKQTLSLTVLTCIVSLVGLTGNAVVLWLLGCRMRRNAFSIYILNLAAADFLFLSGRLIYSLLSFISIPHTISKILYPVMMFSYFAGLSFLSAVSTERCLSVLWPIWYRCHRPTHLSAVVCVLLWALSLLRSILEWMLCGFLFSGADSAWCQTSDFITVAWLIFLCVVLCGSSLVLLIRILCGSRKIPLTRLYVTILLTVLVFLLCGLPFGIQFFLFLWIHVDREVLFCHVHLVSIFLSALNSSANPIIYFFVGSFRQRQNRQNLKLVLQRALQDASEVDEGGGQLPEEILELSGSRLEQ
MrgX1 ag: agonists of human MrgX1 receptor; MrgX1-HEK293 cells, Fluo-4 calcium fluorescence, agonist mode; active compounds read high; B-score at 10 µM; 310,000 compounds, 0.44% hits; AID 588627;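 active = calcium response B-score plate-corrected fluorescence ratio at least 3 library SD, with starting fluorescence B-score inside 5 SD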
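Material: MrgX1-expressing HEK293 cells; input: 15,000 cells per well; doses: test compound given as first of three sequential additions; schedule: overnight plating before 1 h dye loading; technique: Fluo-4 NW calcium-flux fluorescence, kinetic read; evaluation: baseline-normalised fluorescence change ratio, B-scored; control set: plate-wise positive and negative controls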
MrgX1 allo act: allosterically activates human MrgX1 receptor signaling; AID 588675; B-score at 10 µM; 310,000 compounds, 0.63% hits; MrgX1-HEK293, Fluo-4 calcium flux, FDSS; active compounds read high;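 active = plate-corrected calcium response at least 3 library SD above typical, normal starting fluorescence, not activating the receptor alone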;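 also: compound read alongside a low EC10 to EC30 dose of BAM8-22 agonist; peak minus trough fluorescence over baseline measured at the second addition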
Starred values were filed as active, the others as inactive. Only some compounds are listed: those with a hit (about 3.5% of all), similar ones and a draw of the others.

For O=C(CC(Sc1ccc(Br)cc1)C(=O)O)c1ccc(Br)cc1 (configuration not stated) the results were RGS4 inh 6.9*, RGS4 pot inactive, MrgX1 antag inactive, MrgX1 ag inactive and MrgX1 allo act inactive.
`O=C(NCc1ccco1)c1cc(-c2ccncc2)nc2ccccc12` gave RGS4 inh inactive, RGS4 pot inactive, MrgX1 antag inactive, MrgX1 ag inactive and MrgX1 allo act inactive.
`COc1ccc(OC)c(N(CC(N)=O)S(=O)(=O)c2ccc(OC)c(OC)c2)c1` gave RGS4 inh inactive, RGS4 pot inactive, MrgX1 antag inactive, MrgX1 ag inactive and MrgX1 allo act 12*.
COCCn1c(C)cc(C(=O)CSc2nc(C)c(C)c(C)n2)c1C was read as RGS4 inh inactive, RGS4 pot inactive, MrgX1 antag inactive, MrgX1 ag inactive and MrgX1 allo act inactive.
`O=c1sc2ccccc2c(N2CCOCC2)c1[N+](=O)[O-]` gave RGS4 inh inactive, RGS4 pot inactive, MrgX1 antag inactive, MrgX1 ag inactive and MrgX1 allo act inactive.
`O=C(CCNc1ccc(Cc2ccncc2)cc1)c1cccc([N+](=O)[O-])c1` gave RGS4 inh inactive, RGS4 pot inactive, MrgX1 antag inactive, MrgX1 ag inactive and MrgX1 allo act inactive.
For CCC(=O)Nc1ccc(-c2ccc(NC(=O)CC)c(OC)c2)cc1OC the results were RGS4 inh inactive, RGS4 pot inactive, MrgX1 antag inactive, MrgX1 ag inactive and MrgX1 allo act inactive.
Screening Cc1cc(/C=N/n2cnnc2)c(C)n1-c1ccc(Cl)cc1 returned RGS4 inh inactive, RGS4 pot inactive, MrgX1 antag inactive, MrgX1 ag inactive and MrgX1 allo act inactive.
For Cc1ccc([N+](=O)[O-])cc1N(CC(=O)NC1CCCC1)S(C)(=O)=O the results were RGS4 inh inactive, RGS4 pot inactive, MrgX1 antag inactive, MrgX1 ag inactive and MrgX1 allo act 11*.
Cc1cccc(C)c1-n1c(C)nn(CCOc2ccccc2)c1=O was read as RGS4 inh inactive, RGS4 pot inactive, MrgX1 antag inactive, MrgX1 ag inactive and MrgX1 allo act inactive.
`O=C(CSC1=Nc2ccccc2C2=NC(CC(=O)NC3CCCCC3)C(=O)N12)NCc1ccco1` (configuration not stated) gave RGS4 inh inactive, RGS4 pot inactive, MrgX1 antag inactive, MrgX1 ag inactive and MrgX1 allo act inactive.
Screening COc1cccc(/C=N/NC(=O)c2ccoc2C)c1 returned RGS4 inh inactive, RGS4 pot -8.5*, MrgX1 antag inactive, MrgX1 ag inactive and MrgX1 allo act inactive.
For O=C(Cn1ncc2c3ccccc3n(Cc3ccc(F)cc3)c2c1=O)N1CCN(c2ncccn2)CC1 the results were RGS4 inh inactive, RGS4 pot inactive, MrgX1 antag -8.1*, MrgX1 ag inactive and MrgX1 allo act inactive.
For Cc1ccccc1OC(C)C(=O)NCc1cccnc1 (configuration not stated) the results were RGS4 inh inactive, RGS4 pot inactive, MrgX1 antag inactive, MrgX1 ag inactive and MrgX1 allo act inactive.
`O=S(=O)(Nc1cccc(-c2nc3cccnc3s2)c1)c1ccc2c(c1)CCCC2` gave RGS4 inh inactive, RGS4 pot inactive, MrgX1 antag inactive, MrgX1 ag inactive and MrgX1 allo act inactive.
For Nc1nc(Cl)cc(NCCc2ccccc2)n1 the results were RGS4 inh inactive, RGS4 pot inactive, MrgX1 antag inactive, MrgX1 ag inactive and MrgX1 allo act inactive.
`CCCCCCCCCCCCCCCC[N+](C)(C)CCN(Cc1ccc(OC)cc1)c1ncccn1` gave MrgX1 antag inactive, MrgX1 ag 56* and MrgX1 allo act inactive.
Screening CC(c1nc2ccccc2c(=O)[nH]1)N1CCOCC1 (configuration not stated) returned RGS4 inh inactive, RGS4 pot inactive, MrgX1 antag inactive, MrgX1 ag inactive and MrgX1 allo act inactive.
Screening O=C(Cc1cccs1)NNC(=S)NC(=O)c1ccc(F)c(F)c1 returned RGS4 inh inactive, RGS4 pot inactive, MrgX1 antag inactive, MrgX1 ag 61* and MrgX1 allo act inactive.
For O=c1[nH]c(NCCO)nc2c1C1(CCCCC1)Cc1ccccc1-2 the results were MrgX1 antag inactive, MrgX1 ag inactive and MrgX1 allo act inactive.
For CCN1/C(=C/c2sc(-c3ccccc3C)c[n+]2C)Sc2ccccc21 the results were RGS4 inh inactive and RGS4 pot -7.4*.
For O/N=C/c1cn(-c2ccccc2)nc1-c1ccccc1 the results were RGS4 inh inactive, RGS4 pot inactive, MrgX1 antag inactive, MrgX1 ag inactive and MrgX1 allo act inactive.
Screening O=C(/C=C/c1ccc(OC(F)F)cc1)Nc1cccc(S(=O)(=O)NC2=NCCCCC2)c1 returned RGS4 inh inactive, RGS4 pot inactive, MrgX1 antag -8.2*, MrgX1 ag inactive and MrgX1 allo act inactive.
`Cc1ccc2occ(C(c3nnnn3C3CCCC3)N3CCN(C(=O)c4ccco4)CC3)c(=O)c2c1` (configuration not stated) gave RGS4 inh inactive, RGS4 pot inactive, MrgX1 antag inactive, MrgX1 ag inactive and MrgX1 allo act inactive.
Screening COC(=O)c1cc(-c2ccc(Br)cc2)on1 returned RGS4 inh inactive, RGS4 pot inactive, MrgX1 antag inactive, MrgX1 ag inactive and MrgX1 allo act inactive.
`COc1ccccc1NC(=O)COC(=O)Cc1c[nH]c2ccccc12` gave RGS4 inh inactive, RGS4 pot inactive, MrgX1 antag inactive, MrgX1 ag inactive and MrgX1 allo act inactive.
Screening COc1ccc(CN(C(=O)CSc2nnc(-c3c[nH]c4ccccc34)o2)c2ccc(F)cc2)cc1OC returned RGS4 inh inactive, RGS4 pot -8.4*, MrgX1 antag inactive, MrgX1 ag inactive and MrgX1 allo act inactive.
For O=C(Nc1ccnn1C1CCN(C2CCC2)CC1)c1ccccc1Cl the results were RGS4 inh inactive, RGS4 pot inactive, MrgX1 antag inactive, MrgX1 ag inactive and MrgX1 allo act inactive.
Screening O=C(NC(Cc1ccccc1)C(=O)Oc1ccc2c(C(F)(F)F)cc(=O)oc2c1)OCc1ccccc1 (configuration not stated) returned RGS4 inh inactive, RGS4 pot inactive, MrgX1 antag inactive, MrgX1 ag inactive and MrgX1 allo act 8.4*.
For Clc1ccccc1CSc1ncccn1 the results were RGS4 inh inactive, RGS4 pot inactive, MrgX1 antag inactive, MrgX1 ag inactive and MrgX1 allo act inactive.
